Measurements taken from ChEMBL document CHEMBL3352685, “Small-molecule inhibitors of 25-hydroxyvitamin D-24-hydroxylase (CYP24A1): synthesis and biological evaluation” (J Med Chem, 2014).

How the values were obtained:
[1] = target: T1, 1,25-dihydroxyvitamin D(3) 24-hydroxylase, mitochondrial (Homo sapiens, UniProt Q07973); test: Inhibition of human MBP-tagged CYP24A1 expressed in Escherichia coli using 1,25(OH)2D3 substrate in presence of bovine adrenodoxin, adrenodoxin reductase and NADPH incubated at 37 degC for 25 mins by HPLC method
T1 sequence (Q07973 whole entry): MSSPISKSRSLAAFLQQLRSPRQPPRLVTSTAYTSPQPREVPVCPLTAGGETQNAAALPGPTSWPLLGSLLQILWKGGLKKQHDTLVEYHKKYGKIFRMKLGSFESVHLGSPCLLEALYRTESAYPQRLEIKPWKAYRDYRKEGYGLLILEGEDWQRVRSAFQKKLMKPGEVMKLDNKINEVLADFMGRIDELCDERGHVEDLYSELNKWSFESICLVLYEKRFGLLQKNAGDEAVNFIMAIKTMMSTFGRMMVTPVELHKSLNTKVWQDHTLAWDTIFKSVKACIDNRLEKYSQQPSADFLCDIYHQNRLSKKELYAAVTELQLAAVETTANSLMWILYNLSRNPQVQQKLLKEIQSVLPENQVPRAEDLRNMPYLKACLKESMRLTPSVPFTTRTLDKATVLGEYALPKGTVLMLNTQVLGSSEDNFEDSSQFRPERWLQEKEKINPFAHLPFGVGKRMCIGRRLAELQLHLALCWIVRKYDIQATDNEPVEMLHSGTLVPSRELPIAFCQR

[2] = Cytotoxicity against human primary CLL cells; type: functional; settings: read-out: LD50 (the source's name)
How it was run: (§1)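 Primary CLL cells or normal B-cells from peripheral blood, purified by negative selection (CD3 Dynabeads; >90% purity by flow cytometry). Cultured at 1x10⁶/ml in RPMI with 10% FCS, penicillin/streptomycin and 5 ng/ml IL-4, 37 °C, 5% CO2. Exposed to inhibitor (0–1x10⁻⁷ M) up to 48 h. Annexin V-FITC/PI flow cytometry; LD50 from sigmoidal dose-response; triplicate.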

[3] = Induction of apoptosis in human primary CLL cells after 48 hrs by Annexin V/propidium iodide staining based flow cytometry; type: functional; how it was run: as §1
[4] = Induction of apoptosis in normal human B cells after 48 hrs by Annexin V/propidium iodide staining based flow cytometry; type: cell-based, B cell; settings: read-out: LD50; how it was run: as §1
[5] = target: T1, 1,25-dihydroxyvitamin D(3) 24-hydroxylase, mitochondrial; test: Inhibition of CYP24A1 in human primary CLL cells assessed as increase in VDR-regulated CDKN1A mRNA expression at 0.05 to 0.10 uM in presence of 100 nM 1,25(OH)2D3 incubated for 24 hrs by quantitative RT-PCR method; type: cell-based
How it was run: (§2)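 Primary CLL lymphocytes, purified by negative selection with CD3 beads (>90% purity), cultured in RPMI with 10% FCS, penicillin/streptomycin and 5 ng/ml IL-4 at 37°C, 5% CO2. Inhibitor 0, 0.01, 0.05 or 0.1 µM for 24 h with or without calcitriol (10 or 100 nM). Total RNA reverse transcribed, SYBR Green real-time PCR, 35 cycles. Target mRNA expressed as ratio to RPS14 from crossing points. Duplicates.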

[6] = target: T1, 1,25-dihydroxyvitamin D(3) 24-hydroxylase, mitochondrial; test: Inhibition of CYP24A1 in human primary CLL cells assessed as increase in VDR-regulated GADD45alpha mRNA expression at 0.05 to 0.10 uM in presence of 100 nM 1,25(OH)2D3 incubated for 24 hrs by quantitative RT-PCR method; type: cell-based; how it was run: as §2
[7] = target: T1, 1,25-dihydroxyvitamin D(3) 24-hydroxylase, mitochondrial; test: Inhibition of CYP24A1 in human primary CLL cells assessed as increase in VDR-regulated CDKN1A mRNA expression in presence of 100 nM calcitriol incubated for 24 hrs by quantitative RT-PCR method; type: cell-based; how it was run: as §2

| Structure (SMILES) | IC50 [1] [nM] | Ki [1] [nM] | other results |
| --- | --- | --- | --- |
| O=C(NCC(c1ccccc1)n1ccnc1)c1ccc(CCc2ccc(F)cc2)cc1 (configuration not stated) | 510 | 36 | – |
| COc1ccc(/C=C/c2ccc(C(=O)NCC(c3ccccc3)n3ccnc3)cc2)cc1 (configuration not stated) | 340 | 24 | CC50 [2]: 3200 nM |
| C=C1/C(=C\C=C2/CCC[C@]3(C)C([C@H](C)C/C=C/S(=O)(=O)C(C)(C)C)=CC[C@@H]23)C[C@@H](O)C[C@@H]1O [LUNACALCIPOL] | 27 | – | – |
| COc1cc(/C=C/c2ccc(CCC(=O)C(C)(C)C)cc2)cc(OC)c1 | 2100 | 150 | – |
| Nc1nc(F)nc2c1ncn2[C@@H]1O[C@H](CO)[C@@H](O)[C@@H]1O [FLUDARABINE] | – | – | CC50 [2]: 1100 nM |
| CC(C)(C)C(CCc1ccc(/C=C/c2ccccc2)cc1)OS(C)(=O)=O (configuration not stated) | 5600 | 400 | – |
| COc1cc(/C=C/c2ccc(CCC(OS(C)(=O)=O)C(C)(C)C)cc2)cc(OC)c1 (configuration not stated) | 5400 | 380 | – |
| C=C1/C(=C\C=C2/CCC[C@]3(C)[C@@H]([C@H](C)CCS(=N)(=O)c4ccccc4)CC[C@@H]23)C[C@@H](O)C[C@@H]1O (some centres not stated) | 6.5 | – | – |
| C=C1[C@H](O)CC(=C/C=C2\CCC[C@]3(C)[C@@H]([C@H](C)Cn4ccnc4)CC[C@@H]23)C[C@H]1O | – | 21 | – |
| C=C1/C(=C\C=C2/CCC[C@]3(C)[C@@H]([C@H](C)CCCC(C)(C)O)CC[C@@H]23)C[C@@H](O)C[C@@H]1O [CALCITRIOL] | – | – | LD50 [3]: 2.86 ×10⁻⁷ M; CC50 at 48 h [4]: 6510 nM |
| CC(C)(C)C(=O)/C(=C/c1ccc(/C=C/c2ccccc2)cc1)n1ccnc1 | 180 | 13 | – |
| O=C(NCC(c1ccccc1)n1ccnc1)c1ccc(/C=C/c2ccc(F)cc2)cc1 (configuration not stated) | 260 | 19 | CC50 [2]: 15 nM |
| C=C1[C@H](O)CC(=C/C=C2\CCC[C@]3(C)[C@@H]([C@H](C)CCCNC4CC4)CC[C@@H]23)C[C@H]1O | – | 42 | – |
| O=C(NCC(c1ccccc1)n1ccnc1)c1ccc(/C=C/c2ccccc2)cc1 (configuration not stated) | 400 | 28 | CC50 [2]: 27 nM |
| CC(C)(C)C(=O)C(Cc1ccc(CCc2ccccc2)cc1)n1ccnc1 (configuration not stated) | 600 | 42 | – |
| O=C(NCC(c1ccccc1)n1ccnc1)c1ccc(S(=O)(=O)Nc2ccccc2)cc1 (configuration not stated) | 1300 | 91 | – |
| COc1cc(/C=C/c2ccc(C(=O)NCC(c3ccccc3)n3ccnc3)cc2)cc(OC)c1OC (configuration not stated) | 140 | 9.7 | inhibition (INH) [5]: Active; CC50 [2]: 3500 nM; inhibition (INH) [6]: Active |
| COc1cc(/C=C/c2ccc(C(=O)NCC(c3ccccc3)n3ccnc3)cc2)cc(OC)c1 (configuration not stated) | 110 | 7.8 | inhibition (INH) [5]: Active; CC50 [2]: 13 nM; inhibition (INH) [6]: Active; inhibition (INH) [7]: Dose-dependent effect |
| Clc1cccc(C(c2ccc3[nH]cnc3c2)n2ccnc2)c1 (configuration not stated) [LIAROZOLE] | 2.3 | – | – |
| C=C1CC[C@H](O)C/C1=C/C=C1\CCC[C@]2(C)[C@@H]([C@H](C)CCCOS(=O)(=O)c3ccc(C)cc3)CC[C@@H]12 | – | 39 | – |
| COc1cc(/C=C/c2ccc(CCC(OC(=O)n3ccnc3)C(C)(C)C)cc2)cc(OC)c1 (configuration not stated) | 160 | 11 | – |
| COc1cc(/C=C/c2ccc(CCC(OS(=O)(=O)c3ccc(C)cc3)C(C)(C)C)cc2)cc(OC)c1 (configuration not stated) | 2900 | 210 | – |
